{"data": "Experimental data gathered from unrelated publications", "target": "Calcium/calmodulin-dependent protein kinase type 1 (CAMK1, Homo sapiens, UniProt Q14012)", "note": "Each line is one published result; the experiments were not run side by side."}
{"SMILES": "COc1cc(/C=C/C(=O)CC(=O)/C=C/c2ccc(O)c(OC)c2)ccc1O", "effect on": "enzyme activity", "action": "inhibitor", "tested at": "1 µM", "quantity": "activity vs control", "value": "86%"}
{"SMILES": "Cn1c(=O)n(-c2ccc(C(C)(C)C#N)cc2)c2c3cc(-c4cnc5ccccc5c4)ccc3ncc21", "effect on": "enzyme activity", "action": "inhibitor", "tested at": "10 µM", "quantity": "remaining activity", "value": "100%"}
{"SMILES": "Nc1ncnc2occ(-c3ccc(NC(=O)Nc4cc(C(F)(F)F)ccc4F)cc3)c12", "effect on": "cell-free assay", "tested at": "20 µM", "quantity": "remaining signal", "value": "5.5%"}
{"SMILES": "COc1cc(-c2cn(C3CCc4c(F)cccc4N(CC(F)(F)F)C3=O)nn2)ccc1-n1cnc(C)c1 (stereo not drawn)", "effect on": "cell-free assay", "technique": "competition with immobilised ligand", "tested at": "1 µM", "quantity": "remaining binding", "value": "100%"}
{"SMILES": "Cc1cc(NC(=O)c2cccc3cc(-c4cccc5[nH]nc(N)c45)ccc23)ccc1F", "effect on": "enzyme activity", "action": "inhibitor", "tested at": "0.1 µM", "quantity": "activity vs control", "value": "116%"}
{"SMILES": "c1ccc(CNc2nc(N3CCOc4ccccc43)nc3c2CCCC3)cc1", "effect on": "target engagement in cells", "action": "inhibitor", "technique": "chemoproteomics", "tested at": "20 mM", "quantity": "inhibition", "value": "1.2%"}
{"SMILES": "O=C1Nc2ccc(Cl)cc2C1=Cc1cc(Cl)c(O)c(Cl)c1", "effect on": "cell-free assay", "tested at": "0.5 µM", "quantity": "remaining signal", "value": "94.9%"}
{"SMILES": "O=C(NS(=O)(=O)c1ccc(NCC2CCOCC2)c([N+](=O)[O-])c1)c1ccc(N2CCN(Cc3ccc(C(F)(F)F)cc3-c3ccc(Cl)cc3)CC2)cc1Oc1cnc2[nH]ccc2c1", "effect on": "cell-free assay", "technique": "competition with immobilised ligand", "tested at": "1 µM", "quantity": "remaining binding", "value": "100%"}
{"SMILES": "CNC(=O)c1cc(Oc2ccc(NC(=O)Nc3ccc(Cl)c(C(F)(F)F)c3)cc2)ccn1", "effect on": "enzyme activity", "action": "inhibitor", "tested at": "0.3 µM", "quantity": "inhibition", "value": "-6%"}
{"SMILES": "O=C(O)[C@@H]1[C@@H](Cn2nnc3ccccc3c2=O)CC[C@H]1C(=O)c1ccc(OCCC2CCOCC2)cc1", "effect on": "cell-free assay", "technique": "competition with immobilised ligand", "tested at": "1 µM", "quantity": "remaining binding", "value": "92%"}
{"SMILES": "COc1cc2c(Nc3ccc(Br)cc3F)ncnc2cc1OCC1CCN(C)CC1", "effect on": "cell-free assay", "tested at": "0.5 µM", "quantity": "remaining signal", "value": "81.6%"}
{"SMILES": "Nc1nc(Nc2ccccc2)sc1C(=O)c1c(F)cccc1F", "effect on": "enzyme activity", "action": "inhibitor", "tested at": "10 µM", "quantity": "remaining activity", "value": "55%"}
{"SMILES": "Cc1ccc(Nc2nccc(N(C)c3ccc4c(C)n(C)nc4c3)n2)cc1S(N)(=O)=O", "effect on": "enzyme activity", "action": "inhibitor", "tested at": "10 µM", "quantity": "inhibition", "value": "52%"}
{"SMILES": "Nc1c(C(=O)NCc2ccc(C(=O)NCCCC3CCCCC3)cc2)cnn1-c1ccccc1", "effect on": "cell-free assay", "technique": "competition with immobilised ligand", "tested at": "0.1 µM", "quantity": "remaining binding", "value": "100%"}
{"SMILES": "CC(C)c1ccc(NC(=O)c2cccs2)c(-c2nc3ccccc3[nH]c2=O)c1", "effect on": "enzyme activity", "action": "inhibitor", "tested at": "1 µM", "quantity": "activity vs control", "value": "104%"}
{"SMILES": "Cc1noc([C@H]2C[C@@H](c3ccc(C(F)(F)F)cc3)CN(C(=O)N3CCS(=O)(=O)C3)C2)n1", "effect on": "cell-free assay", "technique": "competition with immobilised ligand", "tested at": "1 µM", "quantity": "remaining binding", "value": "100%"}
{"SMILES": "Cc1sc(C(=O)NC2COC2)cc1-n1cc(NC(=O)Nc2c(F)cccc2Cl)cn1", "effect on": "enzyme activity", "action": "inhibitor", "tested at": "10 µM", "quantity": "remaining activity", "value": "115%"}
{"SMILES": "C=CC(=O)Nc1cc(Nc2nccc(Nc3cc(Cl)c(F)cc3C(C)(C)O)n2)c(OC)cc1N1CC[C@@H](N(C)C)C1", "effect on": "enzyme activity", "action": "inhibitor", "tested at": "1 µM", "quantity": "inhibition", "value": "2%"}
{"SMILES": "Cc1nc(N2CC[C@@H](O)C2)ncc1-c1cc(C(F)(F)F)cc2[nH]ncc12", "effect on": "cell-free assay", "technique": "competition with immobilised ligand", "tested at": "1 µM", "quantity": "remaining binding", "value": "100%"}
{"SMILES": "CCCS(=O)(=O)Nc1ccc(F)c(C(=O)c2c[nH]c3ncc(-c4ccc(Cl)cc4)cc23)c1F", "effect on": "enzyme activity", "action": "inhibitor", "tested at": "1 µM", "quantity": "inhibition", "value": "< 10%"}
{"SMILES": "CN1CC(Oc2cnc(C#N)cc2-c2ccn3nc(NC(=O)C4CC4)cc3c2)C1", "effect on": "enzyme activity", "action": "inhibitor", "tested at": "1 µM", "quantity": "inhibition", "value": "1%"}
